Only some compounds are listed: those with a hit (about 3.1% of all), similar ones and a draw of the others.
SENP8 block-1 = human SENP8 protease inhibitors, primary screen, biochemical, fluorescence, Nedd8 protein substrate, uHTS. recombinant SENP8. hit rate 0.64% among 360,000. Sentrin-specific protease 8 (Homo sapiens), Q96LD8. inhibition, % at 20 µM; in the data active means inhibition mostly above about 40%, no sharp cut-off; inactive means mostly below about 27%
SENP7 block = SENP7 protease inhibitors, primary screen, biochemical, luminescence, uHTS | Sentrin-specific protease 7 (Homo sapiens), Q9BQF6 | recombinant SENP7, Z-RLRGG-aminoluciferin luminescence, 40 min | inhibition, % at 5 µM | hit rate 1.5% among 330,000;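 active means inhibition above about 50% at the single test dose, limit read from the data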;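 further: plate controls were DMSO with enzyme for no effect and no enzyme buffer wells for full effect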
UBC13 inh = UBC13 polyubiquitin chain formation inhibitors, primary screen, biochemical, TR-FRET, uHTS; Ubiquitin-conjugating enzyme E2 N (Homo sapiens), P61088; inhibition, % at 20 µM; hit rate 0.47% among 330,000; in the data active means inhibition above about 45%, passing the limit was not always enough
SENP6 block = SENP6 protease inhibitors, primary screen, biochemical, luminescence, uHTS; Sentrin-specific protease 6 (Homo sapiens), Q9GZR1; Recombinant SENP6 catalytic domain, aminoluciferin luminescence; inhibition, % at 10 µM; hit rate 1.8% among 330,000;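 active means inhibition above about 50% at the single tested dose, limit read from the data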;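 further: plate controls were DMSO wells with enzyme for no effect and DMSO wells lacking enzyme for full effect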
Target sequence (Q9GZR1 628-1112 limits assumed): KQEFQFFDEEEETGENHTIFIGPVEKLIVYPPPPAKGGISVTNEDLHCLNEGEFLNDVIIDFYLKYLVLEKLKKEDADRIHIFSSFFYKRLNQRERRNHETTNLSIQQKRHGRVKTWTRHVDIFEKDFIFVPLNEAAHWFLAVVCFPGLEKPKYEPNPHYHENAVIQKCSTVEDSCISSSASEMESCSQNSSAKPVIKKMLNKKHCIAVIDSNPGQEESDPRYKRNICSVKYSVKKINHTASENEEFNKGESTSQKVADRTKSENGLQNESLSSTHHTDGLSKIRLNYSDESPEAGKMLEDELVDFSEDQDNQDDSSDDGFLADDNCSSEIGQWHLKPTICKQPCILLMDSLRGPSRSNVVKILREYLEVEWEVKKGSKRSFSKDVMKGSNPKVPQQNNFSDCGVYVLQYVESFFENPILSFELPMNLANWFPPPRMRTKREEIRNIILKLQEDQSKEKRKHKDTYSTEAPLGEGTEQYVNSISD
SENP8 block-2 = SENP8 protease inhibitors, primary screen, biochemical, luminescence; Sentrin-specific protease 8 (Homo sapiens), Q96LD8; purified SENP8, Z-RLRGG-aminoluciferin cleavage; inhibition, % at 10 µM; hit rate 1.2% among 330,000; in the data active means inhibition above about 50%
Apaf1 inhib = inhibitors of human Apaf-1 apoptosome, primary screen, biochemical, DEVD-Rh110 fluorescence, uHTS | Apoptotic protease-activating factor 1 (Homo sapiens), O14727 | reconstituted apoptosome caspase-3 activity | inhibition, % at 20 µM | hit rate 0.71% among 330,000 | AID 489030, 2010; active means inhibition of at least 40% at 20 µM;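 further: plate controls were DMSO wells for no effect and DEVD-CHO caspase inhibitor wells for full effect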
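Material: cell-free apoptosome with Apaf-1, procaspase-3 and caspase-9; Buffer or medium: Hepes pH 7.5 with detergent and BSA; Reagent: cytochrome c trigger plus (Z-DEVD)2-Rh110 caspase-3 substrate; Times: compound with Apaf-1, dATP, procaspase-3 30 min, then 50 min reaction, room temperature; Technique: Rh110 fluorescence intensity.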
SENP8 conf = SENP8 protease inhibitors, retest, confirmation, biochemical, luminescence, single concentration. Recombinant SENP8, Z-RLRGG-aminoluciferin luminescence, 60 min. shares compounds with SENP7 block. AID 488912, 2010. hit rate 40% among 6,200. inhibition, % at 12.5 µM;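 active means mean inhibition across replicates above about 50%, limit read from the data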
SENP6 confirm = SENP6 protease inhibitors, confirmation, biochemical, luminescence, single concentration | shares compounds with SENP7 block | recombinant SENP6, Z-RLRGG-aminoluciferin luminescence | inhibition, % at 12.5 µM | hit rate 58% among 6,200
SENP7 confirm = SENP7 protease inhibitors, retest, confirmation, biochemical, luminescence, single concentration | inhibition, % at 12.5 µM | AID 488917, 2010 | hit rate 69% among 6,200 | recombinant SENP7, Z-RLRGG-aminoluciferin luminescence, 40 min | shares compounds with SENP7 block
Casp3 select = caspase-3 protease inhibitors, confirmation, selectivity assay for SENP inhibitor project, biochemical, single concentration; AID 488918, 2010; shares compounds with SENP7 block; inhibition, % at 12.5 µM; purified caspase-3, Z-DEVD-aminoluciferin luminescence, 60 min; hit rate 60% among 6,200;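 active means mean inhibition above about 50%, limit read from the data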;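 further: plate controls were enzyme with DMSO for no effect and wells without caspase-3 for full effect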
Target sequence (P42574 28-227 limits assumed): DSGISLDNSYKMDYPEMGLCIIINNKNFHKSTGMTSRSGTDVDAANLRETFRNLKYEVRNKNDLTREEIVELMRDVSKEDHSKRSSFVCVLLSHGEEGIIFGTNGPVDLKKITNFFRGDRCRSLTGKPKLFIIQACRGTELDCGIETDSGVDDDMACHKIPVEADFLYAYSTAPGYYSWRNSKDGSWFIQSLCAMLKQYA
Luc interf = counter-screen for SENP inhibitors: luminescence interference. shares compounds with SENP7 block. inhibition, % at 12.5 µM. hit rate 39% among 6,200. Pre-incubated SENP8/Z-RLRGG-aminoluciferin, luciferase luminescence interference. AID 488919;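 active means mean inhibition above about 50% when retested at one dose, limit read from the data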;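 further: plate controls were DMSO wells with completed reaction for no effect and substrate without enzyme for full effect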
The depositor's hits bear a star; · = no result shown.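 How the source made its calls, unless noted: active means mean inhibition above about 50% in the one-dose retest (limit read from the data); inactive means the rest.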

SMILES | SENP8 block-1 | SENP7 block | UBC13 inh | SENP6 block | SENP8 block-2 | Apaf1 inhib | SENP8 conf | SENP6 confirm | SENP7 confirm | Casp3 select | Luc interf
Cc1ccc(CN2CCC(C)(Oc3cccc(Cl)c3)C2)cc1 (stereo not drawn) | 11 | · | · | · | · | · | · | · | · | · | ·
CCC(C(=O)NC(C)(C)C)n1c(-c2ccc3c(c2)OCO3)nc2ccccc21 (stereo not drawn) | -18 | · | · | · | · | · | · | · | · | · | ·
ClC(=C\c1ccccc1)/C=N/N1CCN(c2ccccn2)CC1 | 8 | 54* | -5 | 26 | -13 | 9 | 5 | 6 | 17 | 31 | 5
CCC(C)n1c(SCC(=O)NC2CC2)nc2ccccc2c1=O (stereo not drawn) | 20 | · | · | · | · | · | · | · | · | · | ·
CCCCNC(=O)C1(C)CCCCN1C(=O)c1oc2ccccc2c1C (stereo not drawn) | 7 | · | · | · | · | · | · | · | · | · | ·
COc1ccccc1NS(=O)(=O)c1cccc(-n2c(O)c(C=Nc3ccccc3C(=O)O)c3ccccc3c2=O)c1 | 2 | 6 | -1 | 52* | 21 | 23 | 41 | 38 | 37 | 18 | 4
c1ccc2[nH]c(-c3cscn3)nc2c1 | -4 | · | · | · | · | · | · | · | · | · | ·
O=C(CCCN1C(=O)/C(=C/c2ccc3c(c2)OCO3)SC1=S)Nc1ccc(C(=O)O)cc1 | 29 | 78* | -22 | 93* | 86* | 10 | -13 | 3 | 14 | 16 | 16
Cc1cccc(N2CCN(C(=S)c3ccc(-c4ccccc4[N+](=O)[O-])o3)CC2)c1 | 15 | 4 | -44 | 23 | -5 | -1 | · | · | · | · | ·
Nc1nccc(/C=C/c2ccc(Cl)cc2)n1 | -443 | 75* | 10 | 80* | 75* | -6 | 74* | 85* | 94* | 79* | 45
Cc1ccc(CN=C2Nc3ccccc3CS2)cc1 | 14 | 88* | 7 | 89* | 83* | 10 | 91* | 91* | 100* | 84* | 83*
Cc1cc(C(=O)N/N=C2\CC(=O)c3ccccc32)c(C)n1-c1ccccc1 | 37 | 10 | -12 | 29 | 54* | 28 | 3 | 18 | 20 | 16 | 1
COc1ccc(-c2cc(C(=O)N3CCCC3)no2)cc1 | 5 | 53* | -13 | 74* | 50 | 5 | 49 | 52* | 86* | 80* | 39
CNC(C)C#Cc1ccc2c(=O)c3cc(C)c(C)cc3oc2c1 (stereo not drawn) | -316 | -4 | -9 | 93* | 67* | 17 | 33 | 23 | 47 | 30 | 71*
Cc1cc(C)n(-c2n[nH]c(C)c2[N+](=O)[O-])n1 | 9 | -2 | -5 | -18 | -2 | 6 | · | · | · | · | ·
Cc1nc(C#N)c(N/N=C/c2cccc(Cl)c2)o1 | -19 | 11 | 9 | 78* | 86* | 6 | -3 | 91* | 100* | 80* | 84*
Cc1ccccc1C(=O)N(C)[C@H]1C[C@H]2c3[nH]c4ccccc4c3CCN2C(=O)[C@H]1[C@H](C)O | -135 | · | · | · | · | · | · | · | · | · | ·
O=C(Oc1ccc(-c2nnco2)cc1)c1ccco1 | 17 | 8 | 0 | -4 | -6 | 7 | · | · | · | · | ·
CN(C)CCCN(C(=O)COc1ccccc1)c1nc2c(F)cccc2s1 | 18 | 61* | 3 | 12 | -1 | -16 | -29 | -17 | -7 | -10 | -12
O=C(NCc1ccccc1)c1ccc(OC2CSC2)cc1 | 20 | -10 | -9 | -4 | -11 | 17 | · | · | · | · | ·
COC(=O)[C@@]12C[C@@H](CC(=O)N3CCN(C(=O)C4CC4)CC3)C(=O)N(Cc3ccc4c(c3)OCO4)C1=CCC(C)(C)C2 | 17 | · | · | · | · | · | · | · | · | · | ·
COc1ccccc1NC(=O)N(C)C[C@H]1OCc2cnnn2CCCC(=O)N([C@H](C)CO)C[C@@H]1C | 2 | · | · | · | · | · | · | · | · | · | ·
CCOC(=O)c1oc2cccc(O)c2c1C | -48 | 63* | 21 | -13 | 50* | 6 | 2 | 59* | 82* | 59* | 65*
Clc1ccccc1/C=C/c1nc(-c2cccnc2)no1 | 6 | 77* | 4 | 88* | 69* | -14 | 56* | 68* | 89* | 56* | 12
COc1ccc(NC(=O)C2c3ccccc3OCC(=O)N2CCc2ccccc2)cc1 (stereo not drawn) | -1 | · | · | · | · | · | · | · | · | · | ·
SMILES | SENP8 block-1 | SENP7 block | UBC13 inh | SENP6 block | SENP8 block-2 | Apaf1 inhib | SENP8 conf | SENP6 confirm | SENP7 confirm | Casp3 select | Luc interf
CC(OC(=O)CCN=C1NS(=O)(=O)c2ccccc21)C(=O)c1ccccc1 (stereo not drawn) | 8 | 1 | 3 | 2 | -7 | -2 | · | · | · | · | ·
COc1ccc(/C=N/Nc2ccccn2)cc1O | 11 | 33 | -15 | 57* | 12 | 4 | 42 | 36 | 77* | 72* | 64*
CCOc1ccc(/C=C/C(=O)Oc2ccccc2)cc1 | -2 | 59* | -12 | 12 | 12 | 7 | 16 | 15 | 34 | 33 | 12
Cc1cccc(C(=O)Nc2sc3c(c2C#N)CCCCC3)c1 | -24 | 77* | 12 | 16 | 33 | 13 | 30 | 21 | 16 | 31 | -2
Cc1nc(N2CCCCC2)[nH]c(=O)c1CN(C)N=O | 17 | · | · | · | · | · | · | · | · | · | ·
O=C(Nc1ccc(Br)cc1F)c1ccc2c(c1)OCCO2 | 3 | 86* | 0 | 90* | 80* | 5 | -3 | 86* | 98* | 84* | 19
CC(C)N1CCC1(C)C(=O)Nc1ccc2cn[nH]c2c1 (stereo not drawn) | 7 | · | · | · | · | · | · | · | · | · | ·
N/C(=N\OC(=O)COc1ccc(Br)cc1Cl)c1ccccn1 | 20 | 97* | 1 | 96* | 86* | 8 | 89* | 87* | 97* | 82* | 89*
COc1ccc(N2C(=S)N(C(=O)c3ccccc3)C(=Nc3ccccc3)C2=Nc2ccccc2)cc1 | 15 | 92* | -29 | 83* | 73* | 2 | 67* | 82* | 96* | 93* | 60*
COc1cccc2c1C(=O)c1c(O)c3c(c(O)c1C2=O)C[C@@](O)(C(=O)CO)C[C@@H]3O[C@H]1C[C@H](N)[C@@H](O)[C@H](C)O1 | 52* | 10 | -161 | 9 | 5 | 56* | · | · | · | · | ·
COc1ccc(C(C)(NC(C)=O)c2nc(-c3ccccc3OC)cs2)cc1 (stereo not drawn) | 16 | · | · | · | · | · | · | · | · | · | ·
